Results as given in ChEMBL document CHEMBL1153357, “Rational design and synthesis of potent and long-lasting glutamic acid-based dipeptidyl peptidase IV inhibitors” (Bioorg Med Chem Lett, 2009).
The source made the active and inactive calls. The rule behind the calls is not given here.

Assays:
[1] = Inhibition of FAP
How it was run: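 Enzyme inhibition IC50 is reported as the mean of at least three experiments, with standard deviations of ±40%.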

Dipeptidyl peptidase 4 = Dipeptidyl peptidase 4 (Homo sapiens, UniProt P27487)
Dipeptidyl peptidase 2 = Dipeptidyl peptidase 2 (Homo sapiens, UniProt Q9UHL4); assay: Inhibition of DPP2
Mus musculus = assay: Reduction in glucose excursion in C57BL/6 mouse at 3 mg/kg, po measured up to 120 mins by oral glucose tolerance test; assay type: functional, organism-based; design: dose 3 mg/kg
How it was run: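 C57BL/6j mice (n = 6) received the compound orally at 3 mpk, with water as the control, 30 min before a glucose load of 3 g/kg.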

Rattus norvegicus [2] = assay: Inhibition of plasma DPP4 in Wistar rat at 3 mg/kg, po measured after 8 hrs; conditions: read-out: INH
Rattus norvegicus [3] = assay: Inhibition of plasma DPP4 in Wistar rat at 3 mg/kg, po measured 30 mins to 4 hrs; conditions: read-out: INH
[4] = Stability to the compound assessed as half life in phosphate buffer at pH 7.4; assay type: physicochemical
Dipeptidyl peptidase 8 = Dipeptidyl peptidase 8 (Homo sapiens, UniProt Q6V1X1); assay: Inhibition of DPP8
Dipeptidyl peptidase 8, sequence (Q6V1X1 whole entry): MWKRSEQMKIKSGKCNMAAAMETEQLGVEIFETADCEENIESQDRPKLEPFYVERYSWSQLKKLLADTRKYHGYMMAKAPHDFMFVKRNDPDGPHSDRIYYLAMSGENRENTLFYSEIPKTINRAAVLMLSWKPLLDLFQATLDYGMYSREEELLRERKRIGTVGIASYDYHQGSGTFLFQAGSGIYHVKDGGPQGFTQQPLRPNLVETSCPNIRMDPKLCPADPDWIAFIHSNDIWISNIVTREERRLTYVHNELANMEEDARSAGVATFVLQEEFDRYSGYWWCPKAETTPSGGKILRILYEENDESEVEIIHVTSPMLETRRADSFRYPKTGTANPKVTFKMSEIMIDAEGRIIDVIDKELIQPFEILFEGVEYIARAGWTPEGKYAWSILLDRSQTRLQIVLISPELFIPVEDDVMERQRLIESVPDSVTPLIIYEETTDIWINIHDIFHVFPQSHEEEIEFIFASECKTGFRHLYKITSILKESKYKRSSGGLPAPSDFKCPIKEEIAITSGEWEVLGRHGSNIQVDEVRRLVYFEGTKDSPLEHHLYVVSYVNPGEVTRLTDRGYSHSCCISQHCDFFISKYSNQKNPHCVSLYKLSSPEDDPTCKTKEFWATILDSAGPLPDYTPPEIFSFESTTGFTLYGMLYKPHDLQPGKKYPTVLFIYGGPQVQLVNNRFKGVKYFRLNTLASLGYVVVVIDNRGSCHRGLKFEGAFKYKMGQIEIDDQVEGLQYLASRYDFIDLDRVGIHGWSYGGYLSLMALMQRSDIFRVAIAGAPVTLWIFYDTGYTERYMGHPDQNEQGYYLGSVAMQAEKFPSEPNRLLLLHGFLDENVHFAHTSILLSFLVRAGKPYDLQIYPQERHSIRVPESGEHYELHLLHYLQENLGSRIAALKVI

Dipeptidyl peptidase 4, sequence (P27487 whole entry): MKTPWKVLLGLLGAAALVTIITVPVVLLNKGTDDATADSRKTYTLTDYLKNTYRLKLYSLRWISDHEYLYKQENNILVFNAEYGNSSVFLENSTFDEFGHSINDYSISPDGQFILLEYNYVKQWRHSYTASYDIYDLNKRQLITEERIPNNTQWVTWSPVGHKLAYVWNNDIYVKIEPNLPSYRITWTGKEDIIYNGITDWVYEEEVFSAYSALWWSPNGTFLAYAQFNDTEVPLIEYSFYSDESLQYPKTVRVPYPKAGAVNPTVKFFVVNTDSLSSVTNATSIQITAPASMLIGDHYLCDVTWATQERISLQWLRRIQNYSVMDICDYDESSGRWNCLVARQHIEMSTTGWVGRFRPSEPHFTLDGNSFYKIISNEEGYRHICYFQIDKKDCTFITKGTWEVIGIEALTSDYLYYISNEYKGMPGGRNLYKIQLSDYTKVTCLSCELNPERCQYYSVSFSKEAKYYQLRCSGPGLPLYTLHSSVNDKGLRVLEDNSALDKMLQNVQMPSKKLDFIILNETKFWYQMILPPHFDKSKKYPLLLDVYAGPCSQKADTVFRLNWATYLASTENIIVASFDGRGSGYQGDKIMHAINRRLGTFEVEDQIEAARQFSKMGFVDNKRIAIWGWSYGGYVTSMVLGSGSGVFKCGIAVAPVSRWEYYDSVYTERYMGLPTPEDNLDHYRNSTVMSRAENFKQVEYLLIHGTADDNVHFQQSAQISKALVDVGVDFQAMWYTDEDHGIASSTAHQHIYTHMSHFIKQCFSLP

Row | IC50 [1] | IC50 (Dipeptidyl peptidase 4) | IC50 (Dipeptidyl peptidase 2) | Compound | further results
1 | 8.8 µM |  |  | N#C[C@@H]1CCCN1C(=O)[C@@H](N)CCC(=O)N1CCc2ccccc2C1 | 
2 | 3.1 µM | 31 nM | > 20 µM | CCOC(=O)N1CCN(C(=O)CC[C@H](N)C(=O)N2CCC[C@H]2C#N)CC1 | 
3 | 0.47 µM |  |  | N#C[C@@H]1CCCN1C(=O)[C@@H](N)CCC(=O)N1CCN(c2ccncc2)CC1 | 
4 | > 20 µM | 9 nM | > 20 µM | N#C[C@@H]1CCCN1C(=O)[C@@H](N)CCC(=O)N1CCn2nc(C(F)(F)F)nc2C1 | 
5 | > 20 µM | 31 nM | > 20 µM | CC[C@H](CC(=O)N1CCn2c(nnc2C(F)(F)F)C1)[C@H](N)C(=O)N1CCC[C@H]1C#N | 
6 | > 20 µM | 25 nM | > 20 µM | CC(C)(CC(=O)N1CCc2ccsc2C1)[C@H](N)C(=O)N1CCC[C@H]1C#N | 
7 | > 20 µM | 17 nM | > 20 µM | N#C[C@@H]1CCCN1C(=O)[C@@H](N)CCC(=O)N1CCOCC1 | 
8 | 7.5 µM |  |  | N#C[C@@H]1CCCN1C(=O)[C@@H](N)CCC(=O)N1CCc2ccsc2C1 | 
9 | > 20 µM | 7 nM | > 20 µM | N#C[C@@H]1CCCN1C(=O)[C@@H](N)CCC(=O)N1CCn2cnnc2C1 | 
10 |  | 37 nM |  | N#C[C@@H]1CCCN1C(=O)[C@@H](N)CCC(=O)Nc1ccccc1 | 
11 | > 20 µM | 12 nM | > 20 µM | CC(C)(CC(=O)N1Cc2ccccc2C1)[C@H](N)C(=O)N1CCC[C@H]1C#N | 
12 | > 20 µM |  | > 20 µM | N#C[C@@H]1CCCN1C(=O)[C@@H](N)CC(=O)N1Cc2ccccc2C1 | 
13 | > 20 µM | 12 nM | > 20 µM | CC(C)(CC(=O)N1CCn2c(nnc2C(F)(F)F)C1)[C@H](N)C(=O)N1CCC[C@H]1C#N | 
14 | 21 µM | 22 nM | > 20 µM | COC[C@H]1CCCN1C(=O)CC[C@H](N)C(=O)N1CCC[C@H]1C#N | 
15 | > 20 µM |  |  | N[C@@H](CC(=O)N1CCn2c(nnc2C(F)(F)F)C1)Cc1cc(F)c(F)cc1F [SITAGLIPTIN] | 
16 | 11 µM | 7 nM | > 20 µM | N#C[C@@H]1CCCN1C(=O)[C@@H](N)CCC(=O)N1CCCC1 | 
17 | 20 µM | 7 nM | > 20 µM | COC[C@@H]1CCCN1C(=O)CC[C@H](N)C(=O)N1CCC[C@H]1C#N | 

Row | IC50 [1] | IC50 (Dipeptidyl peptidase 4) | IC50 (Dipeptidyl peptidase 2) | Compound | further results
18 | > 20 µM | 15 nM | > 20 µM | N#C[C@@H]1CCCN1C(=O)[C@@H](N)CCC(=O)N1CCCCC1 | 
19 | > 20 µM | 11 nM | > 20 µM | N#C[C@@H]1CCCN1C(=O)[C@@H](N)CCC(=O)NC1CCCC1 | 
20 | 6.1 µM |  |  | COc1cc2c(cc1OC)C(C(C)C)N(C(=O)CC[C@H](N)C(=O)N1CCC[C@H]1C#N)CC2 (some centres undefined) | 
21 | 1.2 µM |  |  | N#C[C@@H]1CCCN1C(=O)[C@@H](N)CCC(=O)N1Cc2ccccc2C1 | 
22 | 2.3 µM |  |  | N#C[C@@H]1CCCN1C(=O)[C@@H](N)CCC(=O)N1CCc2nc(-c3ccc(F)cc3)sc2C1 | 
23 | > 20 µM |  |  | N#C[C@@H]1CCCN1C(=O)[C@@H](N)CCC(=O)N1CCn2c(nnc2C(F)(F)F)C1 | 
24 | > 20 µM | 16 nM | > 20 µM | CC(C)(CC(=O)N1CCc2ccccc2C1)[C@H](N)C(=O)N1CCC[C@H]1C#N | 
25 | 0.054 µM |  |  | N#C[C@@H]1CCCN1C(=O)[C@@H](N)CCCC(=O)N1Cc2ccccc2C1 | 
26 | > 20 µM | 13 nM | > 20 µM | C[C@@H]1CCCN1C(=O)CC(C)(C)[C@H](N)C(=O)N1CCC[C@H]1C#N | 
27 | 8.3 µM | 10 nM | > 20 µM | N#C[C@@H]1CCCN1C(=O)[C@@H](N)CCC(=O)N1CCSC1 | 
28 | 14 µM |  |  | N#C[C@@H]1CCCN1C(=O)[C@@H](N)CCC(=O)N1CCn2cc(C(F)(F)F)nc2C1 | 
29 | 12 µM | 1600 nM | > 20 µM | N[C@@H](CCC(=O)N1Cc2ccccc2C1)C(=O)N1CCSC1 | IC50 (Dipeptidyl peptidase 8): > 20 µM
30 | 1.2 µM |  |  | N#CC1CCCN1C(=O)[C@@H](N)CCC(=O)N1Cc2ccccc2C1 (single isomer, unassigned) | 
31 | 19 µM | 8 nM | > 20 µM | N#C[C@@H]1CCCN1C(=O)[C@@H](N)CCC(=O)N1CCN(C(=O)C(F)(F)F)CC1 | 
32 | 7.1 µM |  | > 20 µM | C[C@H](CC(=O)N1CCn2c(nnc2C(F)(F)F)C1)[C@H](N)C(=O)N1CCC[C@H]1C#N | 
33 | > 20 µM | 31 nM | > 20 µM | CC(C)(CC(=O)N1CCn2nc(C(F)(F)F)nc2C1)[C@H](N)C(=O)N1CCC[C@H]1C#N | 

Row | Compound | IC50 [1] | IC50 (Dipeptidyl peptidase 4) | IC50 (Dipeptidyl peptidase 2) | further results
34 | N#C[C@@H]1CCCN1C(=O)CNC12CC3CC(CC(O)(C3)C1)C2 [VILDAGLIPTIN] | > 20 µM |  |  | Activity (Mus musculus): Active; inhibition in vivo at 3 mg/kg (Rattus norvegicus [2]): > 60%; inhibition in vivo at 3 mg/kg (Rattus norvegicus [3]): > 80%
35 | COC[C@@H]1CCCN1C(=O)CC(C)(C)[C@H](N)C(=O)N1CCC[C@H]1C#N.O=C(O)C(F)(F)F | > 20 µM |  | > 20 µM | Activity (Mus musculus): Active; inhibition in vivo at 3 mg/kg (Rattus norvegicus [2]): > 60%; inhibition in vivo at 3 mg/kg (Rattus norvegicus [3]): > 80%; half-life [4]: > 7 days
